In ChEMBL document CHEMBL1155225, “Investigation of functionally liver selective glucokinase activators for the treatment of type 2 diabetes” (J Med Chem, 2009):
Values after ≈ are worked out from the molar mass of the structure shown. Active and inactive are the calls of the source. The rule behind the calls is not given here.

Assays:
[1] = target: T1, Hexokinase-4 (Homo sapiens) (UniProt P35557); test: Activation of His-tagged human recombinant liver glucokinase expressed in Escherichia coli BL21 (DE3) assessed as drug level required for half-maximal activation; type: single protein
T1 sequence (whole entry): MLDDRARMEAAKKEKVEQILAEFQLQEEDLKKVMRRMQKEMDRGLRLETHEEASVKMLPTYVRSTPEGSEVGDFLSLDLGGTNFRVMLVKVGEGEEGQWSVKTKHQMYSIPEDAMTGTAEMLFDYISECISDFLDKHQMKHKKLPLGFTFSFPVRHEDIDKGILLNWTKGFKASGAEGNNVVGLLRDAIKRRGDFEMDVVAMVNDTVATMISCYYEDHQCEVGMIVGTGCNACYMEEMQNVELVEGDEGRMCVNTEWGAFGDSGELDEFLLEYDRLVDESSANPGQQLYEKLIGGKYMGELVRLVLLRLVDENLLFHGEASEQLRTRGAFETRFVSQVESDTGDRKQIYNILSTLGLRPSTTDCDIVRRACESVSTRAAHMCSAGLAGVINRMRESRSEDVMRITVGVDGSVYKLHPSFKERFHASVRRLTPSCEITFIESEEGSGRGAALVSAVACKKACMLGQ
Summary of the method: (§1)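 Recombinant human liver GK (aa 17-466), His-tagged, expressed in E. coli BL21 Star (DE3), nickel affinity purified, tag cleaved (GPGSM left), then anion exchange and gel filtration to >95%.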

[2] = target: T2, Hexokinase-4 (Rattus norvegicus) (UniProt P17712); test: Activation of glucokinase-mediated of glucose phosphorylation in Sprague-Dawley rat hepatocytes assessed as release of [3H]H2O from [2-3H]glucose at 30 uM after 3 hrs; type: cell-based; details: Hepatocyte
T2 sequence (whole entry): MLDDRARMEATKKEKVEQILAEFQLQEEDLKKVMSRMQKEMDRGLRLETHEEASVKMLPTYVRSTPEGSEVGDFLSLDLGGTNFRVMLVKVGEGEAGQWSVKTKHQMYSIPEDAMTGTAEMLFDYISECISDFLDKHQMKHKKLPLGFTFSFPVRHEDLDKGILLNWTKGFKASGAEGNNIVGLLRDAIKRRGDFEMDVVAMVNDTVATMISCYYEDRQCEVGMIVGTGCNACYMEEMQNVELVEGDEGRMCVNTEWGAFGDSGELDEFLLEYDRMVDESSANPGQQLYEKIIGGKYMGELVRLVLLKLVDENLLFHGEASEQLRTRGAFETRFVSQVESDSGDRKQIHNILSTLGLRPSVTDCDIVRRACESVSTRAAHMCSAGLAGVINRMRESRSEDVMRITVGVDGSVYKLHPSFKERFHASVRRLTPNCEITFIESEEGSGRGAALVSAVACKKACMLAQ
Summary of the method: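 Hepatocytes from overnight-fasted male Sprague-Dawley rats by collagenase perfusion, cultured 16-20 h at 37 °C, 5% CO2 in serum-free DMEM with 5 mM glucose plus dexamethasone. Preincubated 3 h at 37 °C in serum-free DMEM, 5 mM glucose, with DMSO or 30 μM compound, then 30 min with [2-3H]glucose. Medium collected into 0.1 M HCl; detritiated glucose (nmol/h per 10^6 cells) as % increase over vehicle; quadruplicate, mean ± SEM, Student's t test.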

[3] = Aqueous solubility in water by HPLC analysis; type: physicochemical
Mus musculus [4] = test: Reduction in glucose excursion in C57BL/6 mouse at 50 mg/kg, po in microemulsion administered 30 mins before glucose challenge measured at 4 hrs postdose by oral glucose tolerance test; type: functional, organism-based; design: dose 50 mg/kg; details: C57BL6
Summary of the method: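 C57BL6 mice grouped by matched 0-h plasma glucose; compound given by oral gavage (5 mL/kg) at 50 mg/kg (or 72 mg/kg) in microemulsion (Cremophor RH40, corn oil-monodiglyceride, propylene glycol, ethanol; diluted 2:3 with water) or in water; oral glucose 1 g/kg 30 min later. Blood sampled at 0.5, 1, 2 and 4 h post-dosing for glucose (meter) and insulin; % reduction from control.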

[5] = Permeability at 5 to 10 uM at pH 4, 6.8 and 8 by PAMPA; details: pH 4, 6.8, 8, 10 µM
[6] = Metabolic stability in human liver microsomes assessed as half life; type: ADME, Microsome
Summary of the method: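 Compound incubated at 1 μM with human liver microsomes plus selected cofactors (NADPH, UDPGA); clearance followed at 4 time points as % test compound remaining, giving half-life.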

[7] = Intrinsic solubility in neutral pH by HPLC analysis; type: physicochemical
Mus musculus [8] = test: Reduction in glucose excursion in C57BL/6 mouse at 72 mg/kg, po in microemulsion administered 30 mins before glucose challenge measured up to 6 hrs postdose by oral glucose tolerance test; type: functional, organism-based; design: dose 72 mg/kg; details: C57BL6
[9] = Aqueous solubility by HPLC analysis; type: physicochemical; details: buffer
Mus musculus [10] = test: Increase in insulin release from beta cells in po dosed C57BL/6 mouse after glucose challenge; type: functional, organism-based; details: C57BL6
Mus musculus [11] = test: Increase in basal insulin release from beta cells in po dosed C57BL/6 mouse; type: functional, organism-based; details: C57BL6
[12] = target: T1, Hexokinase-4 (Homo sapiens); test: Activation of His-tagged human recombinant liver glucokinase expressed in Escherichia coli BL21 (DE3) assessed as drug level required for half-maximal activation for sigmoid activation curve; summary of the method: as §1

SMILES	Activity [1] [nM]	Activity [2] [%]	logPm [5]	half-life [6] [min]	also measured
COc1ccc2nc(NC(=O)C(CC3CCCC3)c3ccc(S(=O)(=O)N4CCOCC4)cc3)sc2n1 (configuration not stated)	153	281	–	–	–
CCC(=O)[N-]S(=O)(=O)c1ccc(C(CC2CCCC2)C(=O)Nc2nc3ccc(OC)nc3s2)cc1.[Na+] (configuration not stated)	–	–	–	–	solubility [3]: 11 µg/mL
COc1ccc2nc(NC(=O)C(CC3CCCC3)c3ccc(S(=O)(=O)N(C)Cc4ccccc4)cc3)sc2n1 (configuration not stated)	263	–	-5.4	26.2	Activity (Mus musculus [4]): inactive
COc1ccc2nc(NC(=O)C(CC3CCCC3)c3ccc(S(=O)(=O)N(C)CCO)cc3)sc2n1 (configuration not stated)	147	–	-4.4	10	–
COc1ccc2nc(NC(=O)C(CC3CCCC3)c3ccc(S(=O)(=O)Nc4cccnc4)cc3)sc2n1 (configuration not stated)	323	219	–	–	–
CCN(CC)S(=O)(=O)c1ccc(C(CC2CCCC2)C(=O)Nc2nc3ccc(OC)nc3s2)cc1 (configuration not stated)	42	345	-5.9	5.8	–
COc1ccc2nc(NC(=O)C(CC3CCCC3)c3ccc(S(=O)(=O)NCc4cccs4)cc3)sc2n1 (configuration not stated)	1450	–	-5.1	25.3	–
CCCN(CCC)S(=O)(=O)c1ccc(C(CC2CCCC2)C(=O)Nc2nc3ccc(OC)nc3s2)cc1 (configuration not stated)	35	–	–	–	–
COc1ccc2nc(NC(=O)C(CC3CCCC3)c3ccc(S(=O)(=O)NCCC(=O)O)cc3)sc2n1 (configuration not stated)	2810	–	-4.3	22.6	Activity (Mus musculus [4]): inactive; solubility [7]: > 570 µg/mL
COc1ccc2nc(NC(=O)C(CC3CCCC3)c3ccc(S(=O)(=O)NCCN(C)C)cc3)sc2n1 (configuration not stated)	117	–	-4.8	9	–
COc1ccc2nc(NC(=O)C(CC3CCCC3)c3ccc(S(=O)(=O)Nc4ccccc4)cc3)sc2n1 (configuration not stated)	583	–	-3.8	–	–
COc1ccc2nc(NC(=O)C(CC3CCCC3)c3ccc(S(=O)(=O)NCc4ccco4)cc3)sc2n1 (configuration not stated)	892	14	-4.9	290	Activity (Mus musculus [4]): inactive
CCCC(=O)[N-]S(=O)(=O)c1ccc(C(CC2CCCC2)C(=O)Nc2nc3ccc(OC)nc3s2)cc1.[Na+] (configuration not stated)	–	–	–	–	solubility [3]: 26 µg/mL
COc1ccc2nc(NC(=O)C(CC3CCCC3)c3ccc(S(=O)(=O)N(C)Cc4ccco4)cc3)sc2n1 (configuration not stated)	109	67	-5.1	5.1	–
COc1ccc2nc(NC(=O)C(CC3CCCC3)c3ccc(S(=O)(=O)NC4CCCCC4)cc3)sc2n1 (configuration not stated)	302	78	-7	4.8	–
COc1ccc2nc(NC(=O)C(CC3CCCC3)c3ccc(S(=O)(=O)N(C(C)C)C(C)C)cc3)sc2n1 (configuration not stated)	73	–	–	–	–

SMILES	Activity [1] [nM]	Activity [2] [%]	logPm [5]	half-life [6] [min]	also measured
COc1ccc2nc(NC(=O)C(CC3CCCC3)c3ccc(S(=O)(=O)NC4CCOCC4)cc3)sc2n1 (configuration not stated)	305	–	-4.5	13.1	–
CCCC(=O)NS(=O)(=O)c1ccc(C(CC2CCCC2)C(=O)Nc2nc3ccc(OC)nc3s2)cc1 (configuration not stated) [listing 1 of 2 here]	–	–	–	–	Activity (Mus musculus [4]): inactive
COc1ccc2nc(NC(=O)C(CC3CCCC3)c3ccc(S(=O)(=O)NC4CC4)cc3)sc2n1 (configuration not stated)	266	–	-5.2	19.5	–
COc1ccc2nc(NC(=O)C(CC3CCCC3)c3ccc(S(=O)(=O)N(C)C)cc3)sc2n1 (configuration not stated)	295	221	-3.3	17.8	–
COCCNS(=O)(=O)c1ccc(C(CC2CCCC2)C(=O)Nc2nc3ccc(OC)nc3s2)cc1 (configuration not stated)	61	85	-5	15.7	Activity (Mus musculus [4]): inactive
COc1ccc2nc(NC(=O)C(CC3CCCC3)c3ccc(S(=O)(=O)N(C)Cc4nccn4C)cc3)sc2n1 (configuration not stated)	66	–	-4.1	< 1.5	–
COc1ccc2nc(NC(=O)C(CC3CCCC3)c3ccc(S(=O)(=O)NCc4ccccc4)cc3)sc2n1 (configuration not stated)	726	32	–	–	–
COc1ccc2nc(NC(=O)C(CC3CCCC3)c3ccc(S(=O)(=O)N4CCN(C)CC4)cc3)sc2n1 (configuration not stated)	39	498	-3.9	9.1	Activity (Mus musculus [8]): Active; solubility [9]: 50 µg/mL (≈ 92 µM); Activity (Mus musculus [10]): inactive; Activity (Mus musculus [11]): inactive; Activity [12]: 11 mM
COc1ccc2nc(NC(=O)C(CC3CCCC3)c3ccc(S(=O)(=O)NCc4ccncc4)cc3)sc2n1 (configuration not stated)	207	–	-4.3	< 1.5	solubility [9]: 10 µg/mL (≈ 18.1 µM)
COc1ccc2nc(NC(=O)C(CC3CCCC3)c3ccc(S(=O)(=O)NCc4ccccn4)cc3)sc2n1 (configuration not stated)	180	–	–	–	solubility [9]: 10 µg/mL (≈ 18.1 µM)
COc1ccc2nc(NC(=O)C(CC3CCCC3)c3ccc(S(=O)(=O)NCc4cccnc4)cc3)sc2n1 (configuration not stated)	377	281	-4.6	< 1.5	Activity (Mus musculus [4]): inactive
CCCCN(CCCC)S(=O)(=O)c1ccc(C(CC2CCCC2)C(=O)Nc2nc3ccc(OC)nc3s2)cc1 (configuration not stated)	181	–	–	–	–
CCC(=O)NS(=O)(=O)c1ccc(C(CC2CCCC2)C(=O)Nc2nc3ccc(OC)nc3s2)cc1 (configuration not stated)	–	–	-4.1	4.8	–
CCCC(=O)NS(=O)(=O)c1ccc(C(CC2CCCC2)C(=O)Nc2nc3ccc(OC)nc3s2)cc1 (configuration not stated) [listing 2 of 2 here]	–	–	-4.4	2.2	–
COc1ccc2nc(NC(=O)C(CC3CCCC3)c3ccc(S(=O)(=O)N4CCCCC4)cc3)sc2n1 (configuration not stated)	66	230	-5.2	6.2	–
O=C(Nc1nc2cccnc2s1)c1ccccc1	489	411	–	–	–
